A selection: hits, their analogues and other compounds. The true share with any hit is near 1.4%.
NR1D1 modulator: modulators of Rev-erb alpha DNA binding, primary screen, biochemical, FITC-DNA, fluorescence polarization, uHTS | Nuclear receptor subfamily 1 group D member 1 (Homo sapiens), P20393 | Rev-erbα–FITC-DNA binding, 90 min | activity, % at 10 µM | 370,000 tested, 0.79% active | AID 1259318, 2017;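 active = activity above about 14%, limit read from the data; passing the limit was not always enough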;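 also: 0% = DMSO wells with 35 nM protein and 100% = DMSO wells with 750 nM protein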
Target sequence (P20393 whole entry, looked up): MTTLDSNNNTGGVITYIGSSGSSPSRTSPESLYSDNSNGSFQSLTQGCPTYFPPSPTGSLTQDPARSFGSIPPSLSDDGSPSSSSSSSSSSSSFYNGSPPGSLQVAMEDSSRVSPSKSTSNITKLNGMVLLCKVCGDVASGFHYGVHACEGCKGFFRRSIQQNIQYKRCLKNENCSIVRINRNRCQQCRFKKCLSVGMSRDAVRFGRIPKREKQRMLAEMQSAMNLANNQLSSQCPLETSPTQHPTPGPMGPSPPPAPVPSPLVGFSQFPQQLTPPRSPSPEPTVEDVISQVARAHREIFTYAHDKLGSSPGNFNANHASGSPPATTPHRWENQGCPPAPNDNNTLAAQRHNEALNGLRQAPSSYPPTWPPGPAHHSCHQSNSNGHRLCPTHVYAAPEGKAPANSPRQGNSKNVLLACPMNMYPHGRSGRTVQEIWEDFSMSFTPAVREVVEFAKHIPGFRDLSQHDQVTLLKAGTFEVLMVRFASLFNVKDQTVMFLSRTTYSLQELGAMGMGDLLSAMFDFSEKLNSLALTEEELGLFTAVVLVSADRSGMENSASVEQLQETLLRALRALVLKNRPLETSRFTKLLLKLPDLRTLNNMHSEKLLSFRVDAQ
NR2E3 ag-1: NR2E3 agonists in two-hybrid cells, primary screen, cell-based, luminescence, CHO-S, Gal4-NCOR/VP16-NR2E3. AID 602229, 2012. 360,000 tested, 0.35% active. Photoreceptor-specific nuclear receptor (Homo sapiens), Q9Y5X4. luciferase. inhibition of corepressor binding, % at 3.98 µM;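 active = inhibition above the mean of all tested compounds plus 3 SD, cut at about 70% in these data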;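 also: 0% = DMSO with NR2E3 transfected cells and 100% = cells lacking NR2E3 construct; higher means lower luciferase signal from less NR2E3 corepressor binding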
NR2E3 ag-2: inhibitors of NR2E3-RetCOR corepressor binding, primary screen, NR2E3 agonist project, biochemical, TR-FRET, GST-NR2E3, biotin-RetCOR; 320,000 tested, 0.12% active; inhibition of corepressor binding, % at 4.78 µM; Photoreceptor-specific nuclear receptor (Homo sapiens), Q9Y5X4; AID 2300, 2010; 1536-well;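 active = percent inhibition above the cutoff of mean plus 3 SD of all tested compounds, set per screening campaign, cut at about 20% in these data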;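 also: 0% = DMSO wells and 100% = biotin wells as full block of FRET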
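Test system – NR2E3–RetCOR corepressor complex · Quantity – NR2E3 fusion 1.35 nM · Buffer or medium – Tris pH 7.5 · Incubation – Compound–protein incubation for 5 h at 4 °C · Technique – TR-FRET, Eu(K)-anti-GST donor, streptavidin-D2 acceptor, ex 340, em 617/671 nm · Evaluation – percent inhibition of 671/617 nm emission ratio versus biotin and DMSO controls · Plate – 1536-well format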
PG9 Ab binder: binders of HIV-1 gp120 antibody PG9, primary screen, biochemical, TR-FRET; HIV-1 gp120 / PG9 antibody interaction; TR-FRET gp120-PG9 antibody binding; inhibition, % at 6.7 µM; 360,000 tested, 0.43% active; AID 624416, 2012; in the data active = inhibition above about 8.5%
PG9 bind confirm: binders of anti-gp120 antibody PG9, confirmation, biochemical, TR-FRET. shares compounds with PG9 Ab binder. TR-FRET PG9 antibody binding. inhibition, % at 6.7 µM. 1,500 tested, 90% active; in the data active = inhibition above about 9%
PGV04 counter: binders of control antibody PGV04, counter-screen for PG9 antibody binder project, biochemical, TR-FRET, distinct HIV envelope site | inhibition, % at 6.7 µM | AID 651604, 2012 | 1,500 tested, 95% active | shares compounds with PG9 Ab binder | TR-FRET PGV04 antibody-gp120 binding; in the data active = inhibition above about 9.5%
PG9 bind DR: small-molecule binders of antibody PG9, dose response, biochemical, TR-FRET, HIV-1 gp120 antibody | AID 651848, 2012 | TR-FRET PG9 antibody-gp120 binding inhibition | shares compounds with PG9 Ab binder | IC50, µM | 95 tested, under 10 active; in the data active = IC50 below about 10 µM
PGV04 binding DR: binders of control antibody PGV04, dose response, counter-screen for PG9 antibody binder project, biochemical, TR-FRET, distinct HIV envelope site. shares compounds with PG9 Ab binder. TR-FRET binding to control antibody PGV04. IC50, µM. 95 tested, 20% active
PG126 binding DR: binders of control antibody PG126, dose response, counter-screen for PG9 antibody binder project, biochemical, TR-FRET, distinct HIV envelope site | shares compounds with PG9 Ab binder | TR-FRET binding to antibody PG126, counterscreen | 95 tested, 20% active | IC50, µM
* = called active by the depositor; i = inactive; x = no result shown. Rule as the data show it, unless noted: active = IC50 below about 9 µM; inactive = the rest.

SMILES	NR1D1 modulator	NR2E3 ag-1	NR2E3 ag-2	PG9 Ab binder	PG9 bind confirm	PGV04 counter	others
CCn1c(=S)[nH]c2c(c1=O)C(C)(C)Cc1ccccc1-2	-3.8	0.0	x	23.9*	13.8*	12.4*	PG9 bind DR=>67.1;PGV04 binding DR=i;PG126 binding DR=i
O=C1CC(N2CCCN(Cc3ccccc3)CC2)=NC(=O)N1c1ccc(Br)cc1	-0.1	x	x	x	x	x
O=C(O)CCCC(=O)Nc1ccc(Oc2ncnc3cc(Cl)ccc23)nc1	-3.3	-1.4	1.7	0.0	x	x
O=C1N/C(=N\c2ccccn2)SC1Cc1ccc(Cl)cc1 (stereo unspecified)	13.1	1.8	4.8	9.3*	17.0*	28.7*
COc1ccc(S[C@]2(C(=O)N3CCN(c4ncccn4)CC3)CC(=O)N(C(=O)CCc3ccccc3)[C@@H]2c2ccc(OC)cc2)cc1	3.6	x	x	x	x	x
COc1ccc(/C(O)=C2/C(=O)C(=O)N(CCCN3CCOCC3)C2c2ccc(Cl)cc2)cc1 (stereo unspecified)	1.3	-4.3	x	11.8*	25.8*	43.1*
C#CCNC(=O)c1cc2c(Br)ccc(Br)c2nc1N	3.8	-19.3	x	16.9*	17.7*	22.3*
CCCNC(=O)c1ccc2snnc2c1	-1.5	1.8	0.6	1.0	x	x
Cc1cc(N2C(=O)C(O)=C(C(=O)c3ccco3)C2c2ccc(Cl)cc2)no1 (stereo unspecified)	-2.3	-2.0	17.3	16.3*	29.7*	40.5*
O=C1C(=O)N(CCCn2ccnc2)C(c2cccc(Br)c2)/C1=C(\O)c1ccc2c(c1)OCCO2 (stereo unspecified)	-4.3	-9.5	16.5	26.7*	44.5*	39.7*	PG9 bind DR=i;PGV04 binding DR=5.44*;PG126 binding DR=8*
COc1ccc(-c2noc(CCC(=O)NCC3CCCO3)n2)cc1OC (stereo unspecified)	-0.1	14.3	-1.3	11.4*	4.2	6.7
Cc1ccnc(N2CCC(C(=O)Nc3ccc4c(c3)CCC4)CC2)n1	-0.9	-0.8	2.8	36.6*	43.7*	61.0*
O=C1C(=O)N(CCCn2ccnc2)C(c2ccc(Br)cc2)/C1=C(\O)c1ccc2c(c1)OCCO2 (stereo unspecified)	9.9	-2.9	14.5	13.9*	13.3*	15.1*
O=C1C(=O)N(CCCn2ccnc2)C(c2ccc(Cl)cc2)/C1=C(\O)c1ccc2c(c1)OCCO2 (stereo unspecified)	1.2	-10.6	13.7	27.4*	15.8*	20.9*
O=C(O)CC/C(=C\c1ccc(N2CCCC2)c([N+](=O)[O-])c1)c1nc2ccccc2s1	-1.9	-20.1	5.5	0.6	x	x
Cc1ccc(S(=O)(=O)c2c(N)n(CCN3CCOCC3)c3nc4ccccc4nc23)cc1C	20.1	9.3	-2.6	25.5*	17.0*	29.5*
Cc1cc(=O)n2c(C(=O)Nc3ccc(C(=O)OC(C)C)cc3)c(C(=O)Nc3ccccc3)sc2n1	18.2	-18.0	8.6	12.2*	22.1*	31.0*
COc1ccc(-n2c(SCC(=O)NN=Cc3c(O)ccc4ccccc34)nnc2-c2ccc(C(C)(C)C)cc2)cc1	1.3	x	x	x	x	x
COc1cc2c(cc1NC(=O)CSc1nnc(-c3cccnc3)n1-c1ccc(Br)cc1)oc1ccccc12	6.0	x	x	x	x	x
O=C(NCc1ccco1)c1sc2cc(Cl)ccc2c1Cl	-0.1	-53.0	1.3	0.4	x	x
O=C1C(=O)N(CCCN2CCOCC2)C(c2ccc(F)cc2)/C1=C(\O)c1ccc2c(c1)OCCO2 (stereo unspecified)	-4.1	-13.8	3.7	9.4*	21.4*	23.9*
Cn1c(C(=O)OCC(=O)NCc2cccs2)cc2sccc21	7.1	2.5	-0.5	9.6*	16.8*	26.6*
CN1CCN(CCCNC(=O)c2ccc3c(c2)N(Cc2ccc(F)cc2)CCS3)CC1	4.8	-6.3	3.8	16.7*	15.3*	23.8*
COc1ccc(C(=O)Nc2ccnn2C2CCN(Cc3ccn[nH]3)CC2)cc1	-1.2	6.1	-1.4	-0.1	x	x
COc1cccc(NC(=O)C2CCN(S(=O)(=O)c3ccc4c(c3)CC(C)N4C(C)=O)CC2)c1 (stereo unspecified)	10.9	-4.8	-2.8	-2.1	x	x
SMILES	NR1D1 modulator	NR2E3 ag-1	NR2E3 ag-2	PG9 Ab binder	PG9 bind confirm	PGV04 counter	others
O=S(=O)(c1ccccc1)c1cnn2c(C(F)(F)F)cc(-c3ccccc3)nc12	-1.5	-16.2	-1.2	0.8	x	x
CC1(C)Cc2nc3sc4c(SCC(=O)NCc5ccccc5)ncnc4c3cc2CO1	-2.8	-150.6	10.5	48.4*	86.2*	87.9*
Cc1ccc2nc(-c3ccc(NC(=O)CSc4nccc(=O)[nH]4)cc3)sc2c1	9.7	-48.7	4.4	12.1*	10.7*	35.8*
CC(C)(C)CNC(=O)c1cc2c(Br)ccc(Br)c2nc1N	11.1	-14.2	x	10.0*	7.5	14.3*
CCOc1ccc(NC(=O)CCC(=O)c2ccc(Br)cc2)cc1	0.5	-47.5	7.4	15.9*	18.1*	22.3*
O=S1(=O)C=CCN1Cc1cn(Cc2ccc(C(F)(F)F)cc2)nn1	-3.8	x	x	x	x	x
CC(C)c1ccc(OC[C@@H](O)CN2CCC(C(O)(c3ccccc3)c3ccccc3)CC2)cc1	-0.6	x	x	x	x	x
COC[C@@H]1CCCN1c1ccc2c(c1)O[C@H]1CCN(C1)S2(=O)=O	-3.0	x	x	x	x	x
COc1cc(NC(=O)C2CCCN(S(=O)(=O)c3cc(OC)ccc3OC)C2)cc(OC)c1 (stereo unspecified)	3.7	x	x	x	x	x
CC(C)CC(CCOCCO)NC(=O)OCc1ccccc1[N+](=O)[O-] (stereo unspecified)	1.4	x	x	x	x	x
CCN(CC)c1ccc(/C=C(/C#N)C(=O)NC(C)C)o1	18.6	-14.5	-8.8	-17.2	x	x
